Data on 3 compounds can be found in ChEMBL document CHEMBL1157306, “Capisterones A and B, which enhance fluconazole activity in Saccharomyces cerevisiae, from the marine green alga Penicillus capitatus” (J Nat Prod, 2006).

As a reminder, the IC50 is the concentration needed to halve the response being measured.

For one data set, the system named is Candida albicans. Description: Antifungal activity against Candida albicans. In kind it is functional, organism-based.
The next data set has as its system Nakaseomyces glabratus. Description: Antifungal activity against Candida glabrata. The class given is functional, organism-based.
The subject of the next data set is Pichia kudriavzevii. Kind of data set: Antifungal activity against Candida krusei. In kind it is functional, organism-based.
In a further data set the test system is Cryptococcus neoformans. Description: Antifungal activity against Cryptococcus neoformans. In kind it is functional, organism-based.
For a further data set, the system named is Aspergillus fumigatus. Kind of data set: Antifungal activity against Aspergillus fumigatus. The class given is functional, organism-based.
A further data set concerns KB. Description: Cytotoxicity against human KB cells. The class given is functional, cell-based. The method in brief: (§1)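 Human cancer cell lines (KB, SK-MEL, BT-549, SK-OV-3) tested alongside non-cancerous Vero cells, with test agent concentrations up to 35 μM.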
In a further data set the test system is SK-MEL. Kind of data set: Cytotoxicity against human SK-MEL cells. The class given is functional, cell-based. The method in brief:
as §1

Another data set has as its system BT-549. Description: Cytotoxicity against human BT549 cells. In kind it is functional, cell-based. The method in brief:
as §1

For a further data set, the system named is SK-OV-3. Kind of data set: Cytotoxicity against human SKOV3 cells. In kind it is functional, cell-based. The method in brief:
as §1

In the next data set the test system is Vero. Kind of data set: Cytotoxicity against african green monkey Vero cells up to 35 uM. In kind it is cell-based. The following applies: chlorocebus sabaeus.
Data set [1] deals with Saccharomyces cerevisiae. Kind of data set: Antifungal activity against Saccharomyces cerevisiae DSY 415 overexpressing Candida albicans CDR1. The class given is functional, organism-based. In a few lines:
(§2)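 Growth inhibition of S. cerevisiae strains with efflux pumps overexpressed (CDR1 or MDR1, DSY 415) or no pump (DSY 390) was measured across a dose range of test agent alone. IC50 was read from the dose-response curves.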

For data set [2], the system named is Saccharomyces cerevisiae. Kind of data set: Antifungal activity against Saccharomyces cerevisiae DSY 415 overexpressing Candida albicans MDR1. The class given is functional, organism-based. In a few lines: as §2
Data set [3] concerns Saccharomyces cerevisiae. Kind of data set: Antifungal activity against null pump Saccharomyces cerevisiae DSY 390. The class given is functional, organism-based. The method in brief: as §2
Data set [4] has as its system Saccharomyces cerevisiae. Description: Potentiation of fluconazole-induced antifungal activity against Saccharomyces cerevisiae DSY 415 overexpressing Candida albicans CDR1 assessed as fractional inhibitory concentration at 6.03 uM. In kind it is functional. In a few lines: (§3)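 Fluconazole dose-response curves were run alone and with a fixed concentration of second agent (22.5, 6.0 or 12.8 μM). Strains were S. cerevisiae null pump DSY 390 and DSY 415 overexpressing C. albicans CDR1 or MDR1. Growth inhibition was the read-out, and the fractional inhibitory concentration was derived from it.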

In data set [5] the test system is Saccharomyces cerevisiae. Kind of data set: Potentiation of fluconazole-induced antifungal activity against Saccharomyces cerevisiae DSY 415 overexpressing Candida albicans MDR1 assessed as fractional inhibitory concentration at 6.03 uM. The class given is functional. In a few lines: as §3
Data set [6] relates to Saccharomyces cerevisiae. Description: Potentiation of fluconazole-induced antifungal activity against null pump Saccharomyces cerevisiae DSY 390 assessed as fractional inhibitory concentration at 6.03 uM. The class given is functional. In a few lines: (§4)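 Pump-null S. cerevisiae DSY 390 was run in parallel with strains overexpressing C. albicans CDR1 or MDR1 efflux pumps. Growth-inhibition dose-response curves were recorded for fluconazole alone and for fluconazole with a fixed modulator concentration (22.5 or 6.0 μM). The interaction was expressed as a fractional inhibitory concentration (FIC) index.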

Data set [7] deals with Saccharomyces cerevisiae. Kind of data set: Antifungal activity against Saccharomyces cerevisiae DSY 415 overexpressing Candida albicans MDR1 at 67.4 uM. The class given is functional, organism-based.
Data set [8] concerns Saccharomyces cerevisiae. Description: Antifungal activity against null pump Saccharomyces cerevisiae DSY 390 at 67.4 uM. The class given is functional, organism-based.
Data set [9] concerns Saccharomyces cerevisiae. Kind of data set: Antifungal activity against Saccharomyces cerevisiae DSY 415 overexpressing Candida albicans MDR1 at 12.8 uM. The class given is functional, organism-based.
Data set [10] deals with Saccharomyces cerevisiae. Kind of data set: Antifungal activity against null pump Saccharomyces cerevisiae DSY 390 at 12.8 uM. In kind it is functional, organism-based.
The test system of data set [11] is Saccharomyces cerevisiae. Kind of data set: Antifungal activity against Saccharomyces cerevisiae DSY 415 overexpressing Candida albicans CDR1 at 67.4 uM. In kind it is functional, organism-based.
Data set [12] concerns Saccharomyces cerevisiae. Description: Antifungal activity against Saccharomyces cerevisiae DSY 415 overexpressing Candida albicans CDR1 at 12.8 uM. In kind it is functional, organism-based.
Data set [13] concerns Saccharomyces cerevisiae. Kind of data set: Potentiation of fluconazole-induced antifungal activity against Saccharomyces cerevisiae DSY 415 overexpressing Candida albicans CDR1 assessed as fractional inhibitory concentration at 22.5 uM. The class given is functional. In a few lines:
as §3

For data set [14], the system named is Saccharomyces cerevisiae. Kind of data set: Potentiation of fluconazole-induced antifungal activity against Saccharomyces cerevisiae DSY 415 overexpressing Candida albicans MDR1 assessed as fractional inhibitory concentration at 22.5 uM. In kind it is functional. The method in brief: as §3
Data set [15] deals with Saccharomyces cerevisiae. Kind of data set: Potentiation of fluconazole-induced antifungal activity against null pump Saccharomyces cerevisiae DSY 390 assessed as fractional inhibitory concentration at 22.5 uM. In kind it is functional. In a few lines:
as §4

Data set [16] has as its system Saccharomyces cerevisiae. Kind of data set: Potentiation of fluconazole-induced antifungal activity against null pump Saccharomyces cerevisiae DSY 390 assessed as fractional inhibitory concentration at 12.8 uM. The class given is functional. The method in brief:
as §3

For data set [17], the system named is Saccharomyces cerevisiae. Kind of data set: Potentiation of fluconazole-induced antifungal activity against Saccharomyces cerevisiae DSY 415 overexpressing Candida albicans CDR1 assessed as fractional inhibitory concentration at 12.8 uM. The class given is functional. The method in brief:
as §3

The test system of data set [18] is Saccharomyces cerevisiae. Kind of data set: Potentiation of fluconazole-induced antifungal activity against Saccharomyces cerevisiae DSY 415 overexpressing Candida albicans MDR1 assessed as fractional inhibitory concentration at 12.8 uM. The class given is functional. In a few lines:
as §3

Active and inactive are the calls of the source. The calls are words filed in the database; no cut-off is given here. Where only a bound is given, the exact number is not on record here.

As for `CC(C)CC(=O)C[C@@H](C)[C@H]1CC[C@@]2(C)[C@@H]3CC[C@H]4[C@](CO)(COS(=O)(=O)O)C(=O)CC[C@@]45C[C@@]35CC[C@]12C` [CAPISTERONE B], the result in the data set on Candida albicans, in the data set with Nakaseomyces glabratus, with Pichia kudriavzevii, in the data set with Cryptococcus neoformans, with Aspergillus fumigatus and in the data set on KB was inactive. Further, the outcome in the data set with SK-MEL, with BT-549 and with SK-OV-3 was inactive. Also, the Activity result with Vero is recorded as “Not Active”. In addition, the IC50 in the data set with Saccharomyces cerevisiae [1], in the data set on Saccharomyces cerevisiae [2] and with Saccharomyces cerevisiae [3] was 7 µM in each case. Moreover, the values for the FIC50 in the data set with Saccharomyces cerevisiae [4], in the data set on Saccharomyces cerevisiae [5] and in the data set on Saccharomyces cerevisiae [6] were 0.33, 0.15 and 0.5, respectively.

Turning to `CC(=O)OC[C@@]1(COS(=O)(=O)O)C(=O)CC[C@]23C[C@]24CC[C@]2(C)[C@@H]([C@H](C)CC(=O)CC(C)C)CC[C@@]2(C)[C@@H]4CC[C@@H]13` [CAPISTERONE A], the result in the data set with Candida albicans, in the data set with Nakaseomyces glabratus, in the data set with Pichia kudriavzevii, in the data set with Cryptococcus neoformans, in the data set with Aspergillus fumigatus and in the data set on KB was inactive. The outcome in the data set with SK-MEL, with BT-549, in the data set on SK-OV-3, in the data set with Saccharomyces cerevisiae [7], with Saccharomyces cerevisiae [8] and in the data set with Saccharomyces cerevisiae [9] was inactive. The result in the data set with Saccharomyces cerevisiae [10], in the data set on Saccharomyces cerevisiae [11] and in the data set on Saccharomyces cerevisiae [12] was inactive. Moreover, the Activity entry in the data set on Vero is “Not Active”. In addition, the 50% inhibitory concentration (IC50) with Saccharomyces cerevisiae [1], with Saccharomyces cerevisiae [2] and in the data set with Saccharomyces cerevisiae [3] was more than 67 µM in each case. The FIC50 was determined as 0.33 in the data set with Saccharomyces cerevisiae [13], 0.08 with Saccharomyces cerevisiae [14] and 0.55 with Saccharomyces cerevisiae [15].

Turning to `CC(C)[C@@H]1OC(=O)[C@@H](Cc2ccccc2)N(C)C(=O)[C@H](C(C)C)OC(=O)[C@@H](Cc2ccccc2)N(C)C(=O)[C@H](C(C)C)OC(=O)[C@@H](Cc2ccccc2)N(C)C1=O` [BEAUVERICIN], the results for the FIC50 with Saccharomyces cerevisiae [16], in the data set on Saccharomyces cerevisiae [17] and with Saccharomyces cerevisiae [18] were 2.67, 0.05 and 2, respectively.
